The values that follow come from ChEMBL document CHEMBL4513216, “Probing the Open Global Health Chemical Diversity Library for Multistage-Active Starting Points for Next-Generation Antimalarials” (ACS Infect Dis, 2020).

The data set is described as follows: Toxicity liver stage against HepG2, at 10uM. Set-up: test concentration 10 uM, cell line HepG2-A16-CD81EGFP. The note with it: human, HepG2-A16-CD81EGFP cells; read-out: INHIBITION
The format is cell-based. A digest of the protocol: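 Uninfected HepG2-A16-CD81EGFP cells, 3 × 10^3 per well, 1536-well, plated on prespotted compound at 10 μM final, parasite-free screening media added to match infected plates; puromycin 10 μM positive, DMSO 0.5% negative; run in parallel with 48 h PbLuc assay at 37 °C, 5% CO2; viability by CellTiter-Glo luminescence, normalized to controls.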
Turning to `O=C(O)CNC(=O)Cc1csc(-c2ccccc2F)n1`, the cytotoxicity at 10 µM is -10.5%. For the compound `COc1cc(C)c(C)cc1S(=O)(=O)NCC(O)c1cccn1C` (centres undefined), the cytotoxicity at 10 µM was -6.19%. `CC(C)C(=O)N1CCCC(Cc2ncccn2)C1` (centres undefined): the cytotoxicity at 10 µM is -2.49%. On to `CC1(C)O[C@@](C)([C@H]2CC3(CCN(c4ncccn4)CC3)CO2)CC[C@@H]1O`, for which the cytotoxicity at 10 µM came to 4.98%. With `c1ccc(Cc2cccc(C3CCCN3C3CCOCC3)n2)cc1` (centres undefined) the figure was 1.62%; with `CN(C)c1cncc(C2CCCN2S(=O)(=O)c2cn(C)cn2)n1` (centres undefined), -27.1%; with `Cc1ncccc1Oc1cncc(C2CCCN2Cc2cncn2C)n1` (centres undefined), -32.8%. The result for `CCn1ncc(S(=O)(=O)NC2(CN3CCOCC3)CCCCC2)c1C` reads 3.83%; that for `Cc1nc(C2CN(C)CCO2)cc(N2CCC(CO)CC2)n1` (centres undefined), -34%; that for `O=C(CCOc1ccccc1)NS(=O)(=O)Cc1ccccc1`, -1.48%.

Consider `Cc1oc(C)c(C(=O)NS(=O)(=O)c2ccc3c(c2)OCCO3)c1Br`, for which the cytotoxicity at 10 µM was determined as 4.4%. The result for `O=C(CCNC1(c2nccs2)CCCC1)N1CCOCC1` reads 0.79%; that for `CC(C(=O)N1CCc2ccccc2C1)N(C)Cc1cscn1` (centres undefined), -1.6%; that for `CCn1c(C)cc(C(=O)N2CCC(Nc3ccc(C)nn3)CC2)c1C`, -5.52%. With `Cc1csc(C2(NC(=O)CCNC(=O)C(C)(C)C)CCCC2)n1` the figure was -7.43%; with `O=C(c1ccoc1)N(Cc1ccncc1)C1CC1`, 1.45%.

Consider `COc1c(C)cnc(CSc2nnc(N3CCCC3)s2)c1C`, for which the cytotoxicity at 10 µM is -13.1%.

As to `CC(C)(C)NC(=O)C1CSCN1S(=O)(=O)c1ccccc1F` (centres undefined), the cytotoxicity at 10 µM was -8.23%. With `CC1CCN(C)c2ccccc2N1C(=O)c1ccn(C)c(=O)c1` (centres undefined) the figure was 2.36%; with `CNS(=O)(=O)CC1CCCN1C(=O)c1cccc(Cl)c1` (centres undefined), -1.5%; with `CCN1CCC(CNC(=O)Nc2cnn(CC(N)=O)c2)C1` (centres undefined), 1.1%. On to `Cc1cccc2nc(CNCc3cccc4c3OCCCO4)cn12`, for which the cytotoxicity at 10 µM was 20.8%. With `Cc1csc(C2(NCc3nnc(-c4ccco4)o3)CCCC2)n1` the figure was 0.416%.

As to `O=C1CC[C@H]2CN(c3ncccc3F)CC[C@H]2N1CCc1ccccc1`, the cytotoxicity at 10 µM amounted to 4.52%. With `COCCC(=O)N1CCC2(CCCN(Cc3cc(OC)ccc3F)C2)C1` (centres undefined) the figure was 3.55%; with `COCCCn1cnnc1C(C)NC(=O)c1[nH]c2ccc(C)cc2c1C` (centres undefined), 2.52%. Take `NCc1cn(-c2ccccc2C(=O)NCc2cccc(Cl)c2)cn1`: the cytotoxicity at 10 µM is 4.14%.

Turning to `Nc1nc(CN2CCCCC2Cn2cncn2)nc2ccccc12` (centres undefined), the cytotoxicity at 10 µM was -15.6%. On to `O=C(NC1CCS(=O)(=O)C1)N1CCN(c2cnccn2)CC1` (centres undefined), for which the cytotoxicity at 10 µM is -0.685%. The result for `CN(CC(=O)Nc1ccc(Br)cn1)C(=O)Cc1ccc(O)cc1` reads -0.0241%. The result for `OC(CNCCn1cccn1)c1ccc2c(c1)OCCO2` (centres undefined) reads -0.361%. The result for `Cn1ncc2c1CCCC2NCc1cnc(-c2ccccc2)nc1` (centres undefined) reads -5.43%; that for `c1nc(CCC2CCCCN2)cc(N2CCCC2)n1` (centres undefined), -21.6%; that for `O=C1[C@H]2CN(Cc3ccncc3)C[C@H]2CN1c1cncnc1`, -0.748%. Turning to `O=C(NC1CCC1)[C@@H]1C[C@@H]2CCN(Cc3ccncc3)C[C@H]2O1`, the cytotoxicity at 10 µM was -22.5%. With `Cn1nc(C2CCN(C(=O)CCN3CCOCC3)CC2)c2cccnc21` the figure was -13.8%; with `COCCO[C@H]1CCN(Cc2cccs2)[C@H]1Cc1cccnc1`, -2.23%; with `Cc1nn(C)c(C)c1CNCc1ccc(N2CCOCC2)nc1`, 3.68%. With `CC(CCc1ccccc1)NC(=O)CNCCCN1CCOCC1` (centres undefined) the figure was -11.1%.
